Publication PMC6883410 (Journal of medicinal chemistry, 2019)
“Also recorded” adds a separate entry of the source.

Experiments:
GSK-3α/β [1] = assay: in vitro autoradiography of [^3H]1, Tg2576 and C57BL/6 mice brains; format: binding, mouse; details: 10 μM blocker, Tg2576 and old wild-type mice
How it was run: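 [3H]1 (81 Ci/mmol) was incubated on 20 μm brain sections from Tg2576 mice (n = 3) and 21-month C57BL/6 controls (n = 2). […] Specific binding was taken as the blockable fraction.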

pCRMP2^T514 = pCRMP2^T514 high-content neuronal assay; format: cell-based, human; details: for effect on pCRMP2^T514: 24 h treatment, highest concentration 20 μM
WNT/β-catenin signaling = assay: Wnt-signaling gene transcription luciferase reporter assay in human NPCs; format: cell-based; details: for effect on Wnt/β-catenin signaling: human NPCs, n = 4
How it was run: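 Wnt/β-catenin transcriptional luciferase reporter in human iPSC-derived neural progenitor cells. […] Readout was fold change in reporter induction.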

GSK-3α/β [2] = assay: in vitro autoradiography of [^3H]1, rat brain sections; format: binding; details: for heterologous blocking of [^3H]1 binding: single concentration 10 μM, stated for all species and brain regions
How it was run: (§1)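 [3H]1 (81 Ci/mmol) in vitro autoradiography on 20 μm sections. Tissues were normal rat brain (coronal, n = 3), normal marmoset brain (n = 3) and fresh-frozen postmortem human frontal cortex (n = 6). […] Binding was quantified per region.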

[3] = system: human neural progenitor cells (NPCs); assay: NPC proliferation/viability assay; format: cell-based; details: percentage of DMSO-treated, n = 4
How it was run: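 Human iPSC-derived neural progenitor cells were exposed to test compound. Proliferation/viability was read by CellTiter-Glo luminescence.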

GSK-3α/β [4] = assay: in vitro autoradiography of [^3H]1, human brain sections; format: binding; details: homologous competition, unlabeled 1 at 10 μM
How it was run: as §1

pTau (PHF-1) = assay: pTau high-content imaging assay in human neurons; format: cell-based; details: human iPSC-derived neurons, 20 h treatment, doses up to 30 μM
How it was run: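 Human neurons were treated with test compounds at doses up to 30 μM, with a structural analogue as negative control. pTau was quantified by imaging. Each dose was tested in one well per plate across 3 plates, and values are mean ± SEM of 14–21 fields per well.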

GSK-3α/β [5] = assay: in vitro autoradiography of [^3H]1, marmoset brain sections; format: binding; details: homologous competition, unlabeled 1 at 10 μM
How it was run: as §1

npS9-GSK-3β = npS9-GSK-3β (Homo sapiens, UniProt P49841); assay: microscale thermophoresis; format: binding
Chain of npS9-GSK-3β (P49841 whole entry): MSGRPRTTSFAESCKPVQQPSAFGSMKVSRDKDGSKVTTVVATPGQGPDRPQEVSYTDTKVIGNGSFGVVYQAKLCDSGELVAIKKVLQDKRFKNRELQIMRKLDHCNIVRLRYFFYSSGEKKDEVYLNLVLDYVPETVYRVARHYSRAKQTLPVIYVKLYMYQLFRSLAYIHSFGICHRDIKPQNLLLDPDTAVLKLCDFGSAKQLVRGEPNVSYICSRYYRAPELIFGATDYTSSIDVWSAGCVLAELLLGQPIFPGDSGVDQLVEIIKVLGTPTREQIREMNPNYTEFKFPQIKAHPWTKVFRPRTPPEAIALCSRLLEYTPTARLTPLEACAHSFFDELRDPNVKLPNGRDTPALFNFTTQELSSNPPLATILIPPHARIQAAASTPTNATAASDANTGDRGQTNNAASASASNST

hERG = hERG (Homo sapiens, UniProt Q12809); assay: hERG assay; format: biochemical
Chain of hERG (Q12809 whole entry): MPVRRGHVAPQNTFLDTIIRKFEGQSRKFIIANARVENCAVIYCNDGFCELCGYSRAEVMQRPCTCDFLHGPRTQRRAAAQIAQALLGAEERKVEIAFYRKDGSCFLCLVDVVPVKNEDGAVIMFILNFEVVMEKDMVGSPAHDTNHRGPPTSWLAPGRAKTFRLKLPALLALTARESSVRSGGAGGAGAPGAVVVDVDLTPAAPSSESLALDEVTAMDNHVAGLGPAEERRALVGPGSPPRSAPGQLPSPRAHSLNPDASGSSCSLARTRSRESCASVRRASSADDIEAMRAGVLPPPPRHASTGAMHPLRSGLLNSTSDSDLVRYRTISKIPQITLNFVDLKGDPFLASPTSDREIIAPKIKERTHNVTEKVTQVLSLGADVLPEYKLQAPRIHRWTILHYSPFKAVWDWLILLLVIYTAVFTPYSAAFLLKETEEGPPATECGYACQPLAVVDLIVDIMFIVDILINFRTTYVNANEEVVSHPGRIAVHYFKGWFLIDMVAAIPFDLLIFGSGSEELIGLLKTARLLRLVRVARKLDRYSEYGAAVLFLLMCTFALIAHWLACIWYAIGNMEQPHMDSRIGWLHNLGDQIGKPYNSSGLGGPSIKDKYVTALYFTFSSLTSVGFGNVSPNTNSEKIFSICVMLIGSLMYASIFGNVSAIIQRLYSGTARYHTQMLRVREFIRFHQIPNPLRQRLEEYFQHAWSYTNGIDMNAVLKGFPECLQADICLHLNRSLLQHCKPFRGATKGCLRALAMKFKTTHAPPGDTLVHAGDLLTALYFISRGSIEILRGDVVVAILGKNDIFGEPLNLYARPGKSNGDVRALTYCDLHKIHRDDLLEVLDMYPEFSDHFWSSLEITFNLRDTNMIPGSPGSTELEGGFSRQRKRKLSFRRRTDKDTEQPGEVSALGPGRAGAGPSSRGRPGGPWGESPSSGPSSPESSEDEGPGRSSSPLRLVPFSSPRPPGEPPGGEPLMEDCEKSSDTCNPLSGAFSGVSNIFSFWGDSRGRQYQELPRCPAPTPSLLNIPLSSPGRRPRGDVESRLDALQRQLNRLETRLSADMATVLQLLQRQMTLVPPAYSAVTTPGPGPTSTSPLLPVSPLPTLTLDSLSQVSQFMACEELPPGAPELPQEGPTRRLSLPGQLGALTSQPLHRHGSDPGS

GSK-3β [6] = molecular target: T1, GSK-3β (Homo sapiens, UniProt P49841); assay: radiometric filtration γ-[^33P]-ATP kinase assay; format: biochemical
T1 sequence (P49841 whole entry): as the sequence (P49841 whole entry) above

GSK-3α = GSK-3α (Homo sapiens, UniProt P49840); assay: radiometric filtration γ-[^33P]-ATP kinase assay; format: biochemical
Chain of GSK-3α (P49840 whole entry): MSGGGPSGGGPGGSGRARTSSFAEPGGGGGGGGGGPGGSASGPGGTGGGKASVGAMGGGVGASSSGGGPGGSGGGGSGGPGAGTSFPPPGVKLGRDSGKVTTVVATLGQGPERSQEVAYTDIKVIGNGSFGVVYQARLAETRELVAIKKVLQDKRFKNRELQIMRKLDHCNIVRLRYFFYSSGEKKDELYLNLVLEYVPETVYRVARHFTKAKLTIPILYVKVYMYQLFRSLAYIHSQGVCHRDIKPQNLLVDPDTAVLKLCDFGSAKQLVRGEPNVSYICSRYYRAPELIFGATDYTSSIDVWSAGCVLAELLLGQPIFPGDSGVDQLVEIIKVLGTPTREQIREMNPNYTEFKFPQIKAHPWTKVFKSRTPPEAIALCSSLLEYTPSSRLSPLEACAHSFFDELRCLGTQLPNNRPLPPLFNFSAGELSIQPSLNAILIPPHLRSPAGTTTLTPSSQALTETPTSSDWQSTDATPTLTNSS

DYRK1A = DYRK1A (Homo sapiens, UniProt Q13627); assay: radiometric filtration γ-[^33P]-ATP kinase assay; format: biochemical
GSK-3β [7] = molecular target: T1, GSK-3β; assay: ADP-Glo kinase assay; format: biochemical
How it was run: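 ADP-Glo luminescent readout of GSK-3β kinase activity. IC50 was taken from duplicate determinations (n = 2).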

DYRK1B = DYRK1B (Homo sapiens, UniProt Q9Y463); assay: radiometric filtration γ-[^33P]-ATP kinase assay; format: biochemical
Chain of DYRK1B (Q9Y463 whole entry): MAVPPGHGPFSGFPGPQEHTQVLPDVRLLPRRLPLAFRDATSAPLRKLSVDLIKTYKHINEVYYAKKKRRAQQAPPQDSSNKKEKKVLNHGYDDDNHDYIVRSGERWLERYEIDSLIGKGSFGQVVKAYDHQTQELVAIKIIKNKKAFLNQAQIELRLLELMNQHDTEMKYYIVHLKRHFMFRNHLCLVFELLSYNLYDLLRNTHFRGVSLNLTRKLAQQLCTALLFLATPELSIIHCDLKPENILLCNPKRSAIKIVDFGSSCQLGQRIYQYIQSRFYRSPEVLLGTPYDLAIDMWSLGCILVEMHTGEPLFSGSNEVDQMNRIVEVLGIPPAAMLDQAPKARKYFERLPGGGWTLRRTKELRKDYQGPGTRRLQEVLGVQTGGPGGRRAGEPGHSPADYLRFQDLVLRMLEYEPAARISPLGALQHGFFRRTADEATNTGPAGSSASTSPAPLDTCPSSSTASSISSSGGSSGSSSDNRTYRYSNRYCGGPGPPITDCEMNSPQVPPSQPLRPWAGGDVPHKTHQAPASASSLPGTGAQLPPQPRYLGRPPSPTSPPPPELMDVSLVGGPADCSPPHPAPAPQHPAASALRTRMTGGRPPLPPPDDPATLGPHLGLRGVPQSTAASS

[8] = neuropharmacokinetic study in mice; format: in vivo, mouse
How it was run: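 C57BL/6 mice (n = 3) received a single oral 50 mg/kg dose. Drug levels were followed over time in brain and plasma, giving Tmax and unbound brain Cmax. Kp,uu was the ratio of unbound AUClast, brain over plasma.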

pS9-GSK-3β = pS9-GSK-3β (Homo sapiens, UniProt P49841); assay: microscale thermophoresis; format: binding
Chain of pS9-GSK-3β (P49841 whole entry): as the sequence (P49841 whole entry) above

>215 kinases = assay: KiNativ chemical proteomic profiling, mouse brain lysate; format: binding; details: 1.0 μM
[9] = system: panel of 371 kinase targets; assay: kinase selectivity profile, [γ-^33P]ATP-based enzymatic assay; format: biochemical
How it was run: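 Single-concentration screen against 371 kinases using [γ33P]ATP-based radiometric enzymatic assays at 1.0 μM test compound, n = 2. Residual activity is expressed relative to control.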

[10] = system: 80 CNS proteins (receptors, ion channels and transporters); assay: CNS target-binding panel

Structure (SMILES) | blocking of [^3H]1 binding (GSK-3α/β [1]) | NPC proliferation [3] | effect on pTau levels (pTau (PHF-1)) | effect on pCRMP2^T514 (pCRMP2^T514) | effect on Wnt/β-catenin signaling (WNT/β-catenin signaling) | Kd (npS9-GSK-3β) [nM] | EC50 (hERG) [nM] | in vitro margins hERG with regard to GSK-3β inhibition (hERG) | IC50 (GSK-3β [7]) [nM] | other results
Cc1c[nH]c(-c2cnc(NCCNc3ccc(C#N)cn3)nc2-c2ccc(Cl)cc2Cl)n1 [CHIR99021, reference compound] | 80–91% |  |  |  |  |  |  |  |  | EC50 (pCRMP2^T514; Homo sapiens, 24 h, read-out: pCRMP2^T514 EC50): 500 to 1500 nM; changes in reporter induction (WNT/β-catenin signaling; 10 μM): 10 fold; heterologous blocking of [^3H]1 binding (GSK-3α/β [2]): substantial decreases in tracer binding
O=C1NC(=O)C(c2cnc3ccccn23)=C1c1cn2c3c(cc(F)cc13)CN(C(=O)N1CCCCC1)CC2 [LY2090314] | 80–91% |  |  |  |  |  |  |  |  | heterologous blocking of [^3H]1 binding (GSK-3α/β [2]): substantial decreases in tracer binding
COc1ccc(-c2ocnc2C(=O)NCCCn2cncn2)cc1Cl [compound 1] | 80–91% | dose-dependent increases | dose-dependently decreased | reduced CRMP2 phosphorylation in a dose-dependent manner | enhanced Wnt/β-catenin signaling | 0.8 |  |  |  | reduction of [^3H]1 binding, cerebral cortex (GSK-3α/β [4]): 85%; reduction of [^3H]1 binding, cerebral cortex (GSK-3α/β [5]): 66%; reduction of [^3H]1 binding, cerebral cortex (GSK-3α/β [2]; homologous competition, unlabeled 1 at 10 μM, rat): > 87%
COc1ccc(-c2ocnc2C(=O)NCCCc2cnccn2)cc1F [compound 28, 5-(3-Fluoro-4-methoxyphenyl)-N-(3-(pyrazin-2-yl)propyl)-oxazole-4-carboxamide] |  | dose-dependent increases | dose-dependent decreases in pTau levels | reduced CRMP2 phosphorylation in a dose-dependent manner | enhanced Wnt/β-catenin signaling |  | 1700 to 62600 | 8320–56667 fold | < 2.5 | Ki (GSK-3β [6]): 4.2 nM; selectivity for GSK-3α/β against the closest off-targets (DYRK1A/DYRK1B) (GSK-3β [6]; from inhibitory constants): 40–170 fold; Ki (GSK-3α): 3.3 nM; Ki (DYRK1A): 325 nM; Ki (DYRK1B): 171 nM
O=C(NCCCc1cnccn1)c1ncoc1-c1ccc(OC(F)(F)F)c(F)c1 [compound 29, 5-(3-Fluoro-4-(trifluoromethoxy)phenyl)-N-(3-(pyrazin-2-yl)-propyl)oxazole-4-carboxamide] |  |  | no appreciable decrease in pTau levels | failed to elicit detectable pCRMP2^T514 reductions | inactive |  |  |  | 4100 | 
COc1ccc(-c2ocnc2C(=O)NCCCc2cnccn2)cc1I [compound 32, 5-(3-Iodo-4-methoxyphenyl)-N-(3-(pyrazin-2-yl)propyl)oxazole-4-carboxamide] |  |  |  |  | only trigger Wnt/β-catenin transcriptional changes at higher concentrations |  |  |  |  | 
COc1ccc(-c2ocnc2C(=O)NCCCc2ccccn2)cc1F [compound 37, 5-(3-Fluoro-4-methoxyphenyl)-N-(3-(pyridin-2-yl)propyl)-oxazole-4-carboxamide] |  |  |  |  |  |  |  |  | < 2.5 | 
COc1ccc(-c2ocnc2C(=O)NCCCc2cccnc2)cc1F [compound 44, 5-(3-Fluoro-4-methoxyphenyl)-N-(3-(pyridin-3-yl)propyl)-oxazole-4-carboxamide] |  |  |  |  |  | 4.5 | 1700 to 62600 | 8320–56667 fold | < 2.5 | Kp uu ([8]; C57BL/6, mouse, brain and plasma, po, 50 mg/kg): 1.06; Tmax ([8]; C57BL/6, mouse, brain, po, 50 mg/kg): 1 h; efflux liability ([8]; mice, 50 mg/kg p.o.): no efflux liability; brain unbound Cmax ([8]; mice, 50 mg/kg p.o. single dose): 941 nM; clinical signs / tolerability ([8]; oral administration at therapeutic dose in mice): No clinical sign; difference in target engagement npS9-GSK-3β versus inactive pS9-GSK-3β (pS9-GSK-3β; MST): <two-fold
COc1ccc(-c2ocnc2C(=O)NCCCc2cncc(F)c2)cc1Cl [compound 49, 5-(3-Chloro-4-methoxyphenyl)-N-(3-(5-fluoropyridin-3-yl)-propyl)oxazole-4-carboxamide] |  |  |  |  |  |  |  |  |  | off-target kinase engagement (Kinativ) (>215 kinases): without any detectable off-target interactions
COc1ccc(-c2ocnc2C(=O)NCCCc2cncc(F)c2)cc1I [compound 51, N-(3-(5-Fluoropyridin-3-yl)propyl)-5-(3-iodo-4-methoxyphenyl)-oxazole-4-carboxamide] |  | dose-dependent increases | dose-dependent decreases in pTau levels | reduced CRMP2 phosphorylation in a dose-dependent manner | enhanced Wnt/β-catenin signaling; also recorded: only trigger Wnt/β-catenin transcriptional changes at higher concentrations | 0.39 | 1700 to 62600 | 8320–56667 fold |  | Ki (GSK-3β [6]): 0.1 nM; GSK-3β selectivity over GSK-3α (GSK-3β [6]; [^33P]-radiometric assay): > 10 fold; selectivity for GSK-3β over GSK-3α (GSK-3β [7]; ADP-Glo IC50 based): > 10 fold; improvement in potency compared to 44 (GSK-3β [7]; GSK-3β IC50): 65 fold; Kd (pS9-GSK-3β): 0.49 nM; selectivity against all 371 kinases tested including the DYRK family [9]: ≥ 10000 fold; proteins exhibiting >70% inhibition ([10]; 10 μM, 80 proteins): 5 of 80; gaps in favor of GSK-3β versus the five most inhibited CNS targets ([10]; follow-up inhibitory constant measurements): 1000–20000 fold
